Cl transport mod: modulates chloride dependent transport by human KCC2. Q9H2X9. KCC2 cells, thallium flux FluoZin-2 fluorescence. B-score of Tl+ flux slope (higher = more flux/activation; lower = inhibition) at 10 µM. hit rate 2.2% among 190,000;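 active = thallium flux slope and its plate-corrected score both differing from the plate sample mean at a set confidence after two filtering rounds, in either direction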;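 note: slope of fluorescence scaled to starting intensity during 10 to 20 s after thallium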
CHT allo act: allosterically activates the human high affinity choline transporter | Q9GZV3 | CHT-expressing cells, membrane potential dye, choline EC20; hits give high values; LV-AA mutant CHT in HEK293 cells | B-score at 10 µM | hit rate 0.49% among 310,000;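 active = initial fluorescence not abnormally high and integrated response B-score, plate-corrected, over 3 SD above library mean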
Rad51 HR inh: blocks human Rad51 in homologous recombination; AID 1385; hit rate 0.085% among 200,000; Q06609; hRad51 DNA strand exchange, fluorescence dequenching; inhibition, % at 10 µM;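 active = inhibition above 40% at the single screening dose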;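 note: 0% = DMSO control wells and 100% = blanks with heterologous ssDNA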
Target sequence (Q06609 whole entry, looked up): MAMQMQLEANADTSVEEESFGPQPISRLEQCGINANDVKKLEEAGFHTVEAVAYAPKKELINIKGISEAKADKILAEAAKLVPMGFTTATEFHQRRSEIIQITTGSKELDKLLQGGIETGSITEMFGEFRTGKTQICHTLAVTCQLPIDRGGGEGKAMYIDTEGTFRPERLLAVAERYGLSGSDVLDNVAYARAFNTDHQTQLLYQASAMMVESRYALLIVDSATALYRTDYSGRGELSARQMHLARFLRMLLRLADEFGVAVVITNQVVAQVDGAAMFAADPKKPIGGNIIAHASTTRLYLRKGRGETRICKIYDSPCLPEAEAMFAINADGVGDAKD
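material = hRad51 filaments on single-stranded DNA | reagent = Donor/quencher-labelled 47-bp dsDNA substrate | compound = 10 µM final, single point | schedule = strand-exchange reaction 15 min at room temperature | measured by = fluorescein emission 520 nm, excitation 485 nm | read-out basis = % inhibition versus plate control and blank means | benchmarks = plate controls and plate blanks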
CHT inh: inhibits the human high affinity choline transporter. hit rate 0.86% among 310,000. B-score at 10 µM. CHT-expressing cells, membrane potential dye, choline response; hits give low values;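 active = B-score over 3 SD under the library average, and starting fluorescence ratio not unusually high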;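 note: choline stimulus applied at its EC90 after an EC20 pre-addition; B-score computed on integrated fluorescence ratio after choline addition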
CHT activ conf: human CHT activation, confirmatory screen; activation, % at 10 µM; shares compounds with CHT allo act; CHT-expressing cells, membrane potential dye fluorescence (FDSS); % of choline EC20–EC90 response window; HEK293 expressing CHT LV-AA mutant; choline added at its EC20; AID 504833; hit rate 91% among 2,500;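 active = primary screen active, with duplicate mean activation above negative control mean plus 3 SD, cut at about 11% in these data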
HEK293 MP dye: activity in parental HEK293 cells lacking CHT; shares compounds with CHT allo act; membrane potential dye fluorescence (FDSS); measured after EC20 choline addition; ratio readout change at 10 µM, hits read low; hit rate 62% among 2,500; AID 623908;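 active = duplicate-averaged ratio beyond 3 SD from buffer wells, up or down, though filed actives are nearly all decreases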
* marks the source's active call; other numbers are inactive results; i = inactive; · = no result shown. The list is not random: actives were taken first. Their share in the collection is about 2.6%.

SMILES | Cl transport mod | CHT allo act | Rad51 HR inh | CHT inh | CHT activ conf | HEK293 MP dye
CC(C)(C)n1nnnc1C(c1ccc(C(F)(F)F)cc1)N(Cc1ccc(F)cc1)Cc1ccco1 (stereo unspecified) | -1 | 12* | -7 | i | 31* | i
CCCn1c(NCc2ccc3c(c2)OCO3)nc2ccccc21 | -1.5 | i | 1 | i | 20* | -24*
O=c1[nH]cccc1-c1nc2ccccc2[nH]1 | · | i | · | i | 34* | -30*
CCCCn1c(=N)n(CCOc2ccc(C)cc2)c2ccccc21 | 0.22 | 9.7* | · | i | 25* | i
COC(=O)c1sc(-c2ccc(C(C)(C)C)cc2)cc1NC(=O)CCC(=O)O | -0.59 | i | 12 | i | · | ·
Cc1cc(N2CC(C)OC(C)C2)nc2ccccc12 (stereo unspecified) | 0.29 | 6.6* | 0 | i | 28* | -55*
Cc1ccc(S(=O)(=O)/N=C(\CN2CCCCC2)N2CCOCC2)cc1 | · | i | 4 | i | · | ·
CCOC(=O)C1(CCOc2ccccc2)CCN(Cc2ccc(OC)cc2)CC1 | · | i | · | i | · | ·
COC(CN(C)C(=O)c1ccc(CS(=O)(=O)c2ccccc2C)o1)OC | · | i | · | i | · | ·
CC(CC(F)(F)F)N1CCC(n2nccc2NC(=O)CCCc2ccccc2)CC1 (stereo unspecified) | · | i | · | i | -3 | i
CCOC(=O)c1c(NC(=O)c2ccco2)n(C2CCCCC2)c2nc3ccccc3nc12 | -0.57 | 7.3* | -5 | i | 42* | i
COc1ccc(-n2nc(C(=O)NCC(=O)NCc3ccc(F)cc3)c3ccccc3c2=O)cc1OC | · | i | · | i | · | ·
Cc1nc(NC2=NCN(CCCN3CCOCC3)CN2)nc2c(C)cccc12 | -0.053 | i | · | i | 48* | -56*
O=C(O)Cc1ccc(NC(=S)Nc2ccc(Br)cc2Cl)cc1 | 2.9 | i | 3 | i | · | ·
CC(=NCCCn1ccnc1)c1c(C)[nH]n(-c2ccc([N+](=O)[O-])cc2)c1=O | 0.62 | 7.8* | -1 | i | 49* | -44*
S=C(NCc1ccccn1)Nc1ccccc1 | -0.42 | i | · | i | · | ·
CCNS(=O)(=O)c1cc(-c2nnc(OC)c3ccccc23)ccc1C | · | 7.7* | · | i | -11 | i
CCCCCCCCCCOC(=O)Cn1c(COc2ccc(OC)cc2)[n+](C)c2ccccc21 | · | 13* | · | i | 28* | -42*
CC(C)C1Oc2ccccc2N(CC(=O)NC2CCCCC2)C1=O (stereo unspecified) | · | i | · | i | 9.8* | i
COc1ccccc1CNn1c(-c2cccc(C)c2)nc2ccccc2c1=O | · | i | 9 | i | · | ·
Cc1c2c(n3c(nc4ccccc43)c1C#N)N(CCN1CCOCC1)CC2 | · | 7.9* | 9 | i | 54* | -46*
CCOc1ccccc1C(=O)NCC(=O)NCCc1ccc(S(N)(=O)=O)cc1 | · | i | · | i | · | ·
COc1ccc(Nc2ncnc3ccccc23)cc1 | · | i | 8 | i | · | ·
Cn1nc(C(=O)NCc2ccccc2)c2c1-c1ccccc1S(=O)(=O)C2 | · | i | · | i | · | ·
CCOC(=O)Cc1csc(NC(=O)CCC(=O)O)n1 | · | i | 23 | i | · | ·
SMILES | Cl transport mod | CHT allo act | Rad51 HR inh | CHT inh | CHT activ conf | HEK293 MP dye
CCC(C)NC(=O)COC(=O)c1ccc(Cl)cc1O (stereo unspecified) | -0.41 | i | 6 | i | · | ·
O=S(=O)(NCc1csc(-c2cccnc2)n1)c1ccc(Cl)s1 | 1.8 | i | -6 | i | · | ·
CCCCCC[N+](C)(C)CCSSCC[N+](C)(C)CCCCCC | -1.1 | i | 4 | i | 38* | -46*
Cc1ccc2nc(N3CCN(C)CC3)c(C=O)c(=O)n2c1 | · | i | · | i | 74* | -51*
Cc1cc(C)nc(N2CCCC(C(=O)NCc3ccccc3)C2)n1 (stereo unspecified) | -0.47 | i | -6 | i | · | ·
CCOC(=O)c1cnc2ccc(OCC)cc2c1N1CCN(C)CC1 | · | 8.4* | 0 | i | 41* | -40*
O=C(CSc1nnc(NCc2ccccc2)s1)c1ccco1 | -0.7 | i | -8 | i | · | ·
COC(=O)c1sccc1NC(=S)N1CC(C)CC(C)C1 (stereo unspecified) | 0.016 | i | 9 | i | · | ·
O=C(N/N=C/c1ccco1)c1ccc(N2CCCC2=O)cc1 | 0.9 | 7.7* | 0 | i | 59* | -70*
CCOCC(=O)N1CCN(c2ccccc2OC)CC1 | 1.1 | i | -243 | i | · | ·
Brc1cnc(N2CCCC2)nc1N1CCOCC1 | -0.25 | i | -2 | i | 16* | -20*
CCc1nccn1Cc1cc(C=O)ccc1OC | -0.068 | i | · | i | 61* | -44*
CCN(C(=O)c1ccc(NC(=O)Cc2ccccc2)cc1)c1ccccc1 | · | i | · | i | · | ·
COc1ccc(CNc2nc3ccccc3n2CCN2CCCCC2)cc1 | 0.45 | i | -89 | i | 26* | -21*
CCN(CC)CCNc1cc(C)c(C#N)c2nc3ccccc3n12 | · | i | · | i | 42* | -81*
O=c1c2ccccc2nc(/C=C/c2cc(Br)ccc2O)n1CCCO | · | i | · | i | · | ·
OCCN1CCN(c2ncnc3ccc(Br)cc23)CC1 | · | 13* | 0 | i | 38* | -30*
COc1cccc(C(c2nnnn2Cc2ccco2)N2CCN(c3cccc(C)c3C)CC2)c1OC (stereo unspecified) | -0.022 | 7.1* | -3 | i | 20* | i
O=C(C[n+]1cccc2ccccc21)c1ccc([N+](=O)[O-])cc1 | 0 | i | -3 | i | · | ·
Cc1ccc2c(c1)nc(NCCCO)n2C | · | i | -4 | i | 19* | -41*
O=C(OC1CCOC1=O)c1ccc(CO)cc1 (stereo unspecified) | · | i | · | i | · | ·
O=C(CNCC1(N2CCOCC2)CCCCC1)Nc1ccc(Cl)cc1 | 1.6 | i | 14 | i | · | ·
O=C(COC(=O)c1cc(-c2ccncc2)nc2ccccc12)Nc1ccc2c(c1)OCO2 | -0.69 | i | · | i | · | ·
O=C1C(=O)N(C/C=C/c2ccccc2)c2ccccc21 | · | i | · | i | · | ·
Cc1sc2cc(-c3cccc([N+](=O)[O-])c3)c(-c3cccc([N+](=O)[O-])c3)c[n+]2c1C | -0.8 | 8.4* | -9 | i | 56* | -88*

Screens: PubChem BioAssay, several laboratories
